Measured values taken from PMC5084759 (British Journal of Haematology, 2016).

Tests used:
[1] = Single-dose plasma pharmacokinetics of oral ixazomib; format: in vivo, human; conditions: for Total AUC0-last, geometric mean (% CV): single 3 mg oral dose
Procedure, shortened: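 Groups were CrCl ≥90 or <30 ml/min (Cockcroft–Gault) or on haemodialysis. Each patient took a single oral 3 mg dose fasted with about 240 ml water. Plasma was sampled pre-dose to 336 h and assayed by LC-MS/MS (0·5–500 ng/ml). Cmax and AUC0-last came from non-compartmental analysis. Group ratios of geometric means (90% CI) came from ANOVA on log-transformed parameters, with normal function as reference.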

[2] = Haemodialysis clearance, pre- and post-dialyser plasma samples in ESRD patients; format: in vivo, human
[3] = Safety and tolerability: adverse events; format: in vivo, human; conditions: for On-study deaths: first dose to 30 d after last dose
Procedure, shortened: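 The safety population was all patients given ≥1 dose: a single 3 mg dose in Part A, then optional Part B dosing at 4, 3 or 2·3 mg on days 1, 8 and 15 of 28-d cycles, with or without dexamethasone. AEs, including SAEs, were recorded throughout treatment up to 30 d after the last dose and graded by NCI CTCAE v4.03.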

[4] = test system: relapsed and/or refractory multiple myeloma; test: Myeloma disease response; format: in vivo, human
Procedure, shortened: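 Part B dosing was oral ixazomib 4, 3 or 2·3 mg on days 1, 8 and 15 of 28-d cycles. Some patients also received dexamethasone 40 mg (20 mg if >75 years) on days 1, 8, 15 and 22 at investigator discretion. Investigators assessed response by IMWG uniform criteria across all cycles, with one bone marrow assessment to document CR. DOR ran from first CR/VGPR/PR to first progression.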

[5] = Stability of ixazomib in dialysate fluid; format: physicochemical; conditions: dialysate fluid used in haemodialysis
[6] = CrCl 30-89 ml/min; ref Gupta et al, 2015b; cited from earlier work
[7] = ref Gupta et al, 2013; cited from earlier work
CYP3A = conditions: supra-therapeutic concentrations; ref unpublished observations; cited from earlier work
CYP1A2 = conditions: supra-therapeutic concentrations; ref unpublished observations; cited from earlier work
[8] = severe RI/ESRD patients versus patients with normal renal function

Compound: CC(C)C[C@H](NC(=O)CNC(=O)c1cc(Cl)ccc1Cl)B(O)O [ixazomib]
- Total systemic exposure, higher versus normal renal function [1, 8]: 39%
- Unbound systemic exposure, higher versus normal renal function [1, 8]: 38%
- Total AUC0-last, geometric mean (% CV) ([1]; ESRD (n = 6)): 783 (35) h·ng/ml
- Total AUC0-last, geometric mean (% CV) ([1]; normal renal function (n = 15)): 575 (38) ^c h·ng/ml
- Total AUC0-last, geometric mean (% CV) ([1]; severe RI (n = 10)): 813 (51) ^d h·ng/ml
- Haemodialysis clearance as share of overall systemic clearance ([2]; ESRD patients requiring haemodialysis): less than 10%
- Ixazomib concentrations in pre- versus post-dialyser samples ([2]; ESRD patients, 4-h haemodialysis session about 24-28 h after dose): similar
- clearance ([2]; human, plasma, oral, 3 mg): < 2 mL/min
- Any TEAE ([3]; ESRD (N = 7)): 6 (86) n (%)
- Any TEAE, Grade ≥3 ([3]; ESRD (N = 7)): 4 (57) n (%)
- Drug-related SAE ([3]; ESRD (N = 7)): 0 n (%)
- SAE ([3]; ESRD (N = 7)): 3 (43) n (%)
- Study drug-related TEAE ([3]; ESRD (N = 7)): 4 (57) n (%)
- Study drug-related TEAE, Grade ≥3 ([3]; ESRD (N = 7)): 1 (14) n (%)
- TEAE resulting in ixazomib discontinuation ([3]; ESRD (N = 7)): 0 n (%)
- TEAE resulting in ixazomib dose reduction ([3]; ESRD (N = 7)): 0 n (%)
- TEAE: Anaemia ([3]; ESRD (N = 7)): 2 (29) n (%)
- TEAE: Arthralgia ([3]; ESRD (N = 7)): 1 (14) n (%)
- TEAE: Constipation ([3]; ESRD (N = 7)): 1 (14) n (%)
- TEAE: Diarrhoea ([3]; ESRD (N = 7)): 1 (14) n (%)
- TEAE: Dizziness ([3]; ESRD (N = 7)): 1 (14) n (%)
- TEAE: Dyspnoea ([3]; ESRD (N = 7)): 1 (14) n (%)
- TEAE: Fatigue ([3]; ESRD (N = 7)): 1 (14) n (%)
- TEAE: Hypotension ([3]; ESRD (N = 7)): 1 (14) n (%)
- TEAE: Nausea ([3]; ESRD (N = 7)): 2 (29) n (%)
- TEAE: Peripheral oedema ([3]; ESRD (N = 7)): 0 n (%)
- TEAE: URT infection ([3]; ESRD (N = 7)): 1 (14) n (%)
- TEAE: Vomiting ([3]; ESRD (N = 7)): 2 (29) n (%)
- On-study deaths ([3]; ESRD (N = 7)): 1 (14) n (%)
- Dose reductions for ixazomib or dexamethasone ([3]; ESRD group): no dose reductions
- Incidence of AE anaemia ([3]; ESRD group): 29%
- Incidence of grade ≥3 AEs ([3]; ESRD group): 57%
- Incidence of serious AEs ([3]; ESRD group): 43%
- On-study deaths, number ([3]; ESRD group): 1
- Investigator-attributed drug-related anaemia ([3]; ESRD patients): 0%
- Incidence of TEAE anaemia ([3]; all 41 patients): 22%
- Incidence of TEAE diarrhoea ([3]; all 41 patients): 39%
- Incidence of TEAE fatigue ([3]; all 41 patients): 29%
- Incidence of TEAE nausea ([3]; all 41 patients): 34%
- Incidence of TEAE vomiting ([3]; all 41 patients): 32%
- Incidence of grade ≥3 TEAE anaemia ([3]; all 41 patients): 15%
- Incidence of grade ≥3 TEAE decreased platelet count ([3]; all 41 patients): 7%
- Incidence of grade ≥3 TEAE hypotension ([3]; all 41 patients): 7%
- Patients with a TEAE of any grade ([3]; all 41 patients): 95%
- Patients who developed peripheral neuropathy ([3]; all 41 patients (six patients)): 15%
- Incidence of study drug-related TEAE diarrhoea ([3]; all patients): 29%
- Incidence of study drug-related TEAE nausea ([3]; all patients): 29%
- On-study deaths, number ([3]; all patients): three
- Patients with at least 1 TEAE ([3]; four patients with solid tumours (three patients)): 75%
- Any TEAE ([3]; normal renal function (N = 20)): 19 (95) n (%)
- Any TEAE, Grade ≥3 ([3]; normal renal function (N = 20)): 9 (45) n (%)
- Drug-related SAE ([3]; normal renal function (N = 20)): 3 (15) n (%)
- SAE ([3]; normal renal function (N = 20)): 3 (15) n (%)
- Study drug-related TEAE ([3]; normal renal function (N = 20)): 16 (80) n (%)
- Study drug-related TEAE, Grade ≥3 ([3]; normal renal function (N = 20)): 7 (35) n (%)
- TEAE resulting in ixazomib discontinuation ([3]; normal renal function (N = 20)): 2 (10) n (%)
- TEAE resulting in ixazomib dose reduction ([3]; normal renal function (N = 20)): 4 (20) n (%)
- TEAE: Anaemia ([3]; normal renal function (N = 20)): 1 (5) n (%)
- TEAE: Arthralgia ([3]; normal renal function (N = 20)): 3 (15) n (%)
- TEAE: Constipation ([3]; normal renal function (N = 20)): 5 (25) n (%)
- TEAE: Diarrhoea ([3]; normal renal function (N = 20)): 9 (45) n (%)
- TEAE: Dizziness ([3]; normal renal function (N = 20)): 1 (5) n (%)
- TEAE: Dyspnoea ([3]; normal renal function (N = 20)): 2 (10) n (%)
- TEAE: Fatigue ([3]; normal renal function (N = 20)): 5 (25) n (%)
- TEAE: Hypotension ([3]; normal renal function (N = 20)): 1 (5) n (%)
- TEAE: Nausea ([3]; normal renal function (N = 20)): 7 (35) n (%)
- TEAE: Peripheral oedema ([3]; normal renal function (N = 20)): 2 (10) n (%)
- TEAE: URT infection ([3]; normal renal function (N = 20)): 5 (25) n (%)
- TEAE: Vomiting ([3]; normal renal function (N = 20)): 6 (30) n (%)
- On-study deaths ([3]; normal renal function (N = 20)): 0 n (%)
- AEs leading to ixazomib discontinuations ([3]; normal renal function group): 10%
- AEs leading to ixazomib dose reductions ([3]; normal renal function group): 20%
- Incidence of AE anaemia ([3]; normal renal function group): 5%
- Incidence of grade ≥3 AEs ([3]; normal renal function group): 45%
- Incidence of serious AEs ([3]; normal renal function group): 15%
- Investigator-attributed drug-related anaemia ([3]; normal renal function group): 5%
- Any TEAE ([3]; severe RI (N = 14)): 14 (100) n (%)
- Any TEAE, Grade ≥3 ([3]; severe RI (N = 14)): 11 (79) n (%)
- Drug-related SAE ([3]; severe RI (N = 14)): 2 (14) n (%)
- SAE ([3]; severe RI (N = 14)): 6 (43) n (%)
- Study drug-related TEAE ([3]; severe RI (N = 14)): 12 (86) n (%)
- Study drug-related TEAE, Grade ≥3 ([3]; severe RI (N = 14)): 7 (50) n (%)
- TEAE resulting in ixazomib discontinuation ([3]; severe RI (N = 14)): 4 (29) n (%)
- TEAE resulting in ixazomib dose reduction ([3]; severe RI (N = 14)): 4 (29) n (%)
- TEAE: Anaemia ([3]; severe RI (N = 14)): 6 (43) n (%)
- TEAE: Arthralgia ([3]; severe RI (N = 14)): 2 (14) n (%)
- TEAE: Constipation ([3]; severe RI (N = 14)): 3 (21) n (%)
- TEAE: Diarrhoea ([3]; severe RI (N = 14)): 6 (43) n (%)
- TEAE: Dizziness ([3]; severe RI (N = 14)): 4 (29) n (%)
- TEAE: Dyspnoea ([3]; severe RI (N = 14)): 3 (21) n (%)
- TEAE: Fatigue ([3]; severe RI (N = 14)): 6 (43) n (%)
- TEAE: Hypotension ([3]; severe RI (N = 14)): 3 (21) n (%)
- TEAE: Nausea ([3]; severe RI (N = 14)): 5 (36) n (%)
- TEAE: Peripheral oedema ([3]; severe RI (N = 14)): 4 (29) n (%)
- TEAE: URT infection ([3]; severe RI (N = 14)): 1 (7) n (%)
- TEAE: Vomiting ([3]; severe RI (N = 14)): 5 (36) n (%)
- On-study deaths ([3]; severe RI (N = 14)): 2 (14) n (%)
- AEs leading to ixazomib discontinuations ([3]; severe RI group): 29%
- AEs leading to ixazomib dose reductions ([3]; severe RI group): 29%
- Incidence of AE anaemia ([3]; severe RI group): 43%
- Incidence of grade ≥3 AEs ([3]; severe RI group): 79%
- Incidence of serious AEs ([3]; severe RI group): 43%
- Investigator-attributed drug-related anaemia ([3]; severe RI group): 29%
- On-study deaths, number ([3]; severe RI group): 2
- Any TEAE ([3]; total (N = 41)): 39 (95) n (%)
- Any TEAE, Grade ≥3 ([3]; total (N = 41)): 24 (59) n (%)
- Drug-related SAE ([3]; total (N = 41)): 5 (12) n (%)
- SAE ([3]; total (N = 41)): 12 (29) n (%)
- Study drug-related TEAE ([3]; total (N = 41)): 32 (78) n (%)
- Study drug-related TEAE, Grade ≥3 ([3]; total (N = 41)): 15 (37) n (%)
- TEAE resulting in ixazomib discontinuation ([3]; total (N = 41)): 6 (15) n (%)
- TEAE resulting in ixazomib dose reduction ([3]; total (N = 41)): 8 (20) n (%)
- TEAE: Anaemia ([3]; total (N = 41)): 9 (22) n (%)
- TEAE: Arthralgia ([3]; total (N = 41)): 6 (15) n (%)
- TEAE: Constipation ([3]; total (N = 41)): 9 (22) n (%)
- TEAE: Diarrhoea ([3]; total (N = 41)): 16 (39) n (%)
- TEAE: Dizziness ([3]; total (N = 41)): 6 (15) n (%)
- TEAE: Dyspnoea ([3]; total (N = 41)): 6 (15) n (%)
- TEAE: Fatigue ([3]; total (N = 41)): 12 (29) n (%)
- TEAE: Hypotension ([3]; total (N = 41)): 5 (12) n (%)
- TEAE: Nausea ([3]; total (N = 41)): 14 (34) n (%)
- TEAE: Peripheral oedema ([3]; total (N = 41)): 6 (15) n (%)
- TEAE: URT infection ([3]; total (N = 41)): 7 (17) n (%)
- TEAE: Vomiting ([3]; total (N = 41)): 13 (32) n (%)
- On-study deaths ([3]; total (N = 41)): 3 (7) n (%)
- Patients with a response ([4]; normal renal function or ESRD groups (3 and 4 response-evaluable)): no patients
- Patients with a PR ([4]; severe RI, 11 response-evaluable): five
- Stability in dialysate [5]: instability
- Ixazomib clearance in patients with mild or moderate RI [6]: not altered
- PK interaction between ixazomib and dexamethasone [7]: no PK interaction
- Contribution to in vitro metabolism of ixazomib (CYP3A): primary contributors
- Contribution to in vitro metabolism of ixazomib (CYP1A2): primary contributors
